{
  "source": "ChEMBL document CHEMBL1124192",
  "about": "“Cyclopentenylcytosine. A carbocyclic nucleoside with antitumor and antiviral properties” (J Med Chem, 1988)",
  "key": {"Vaccinia virus [1]": {"system": "Vaccinia virus", "assay": "Degree of inhibition of virus-induced cytopathogenic effect and the degree of cytotoxicity produced by compound against vaccinia lederle CA virus", "format": "functional, Orthopoxvirus vaccinia", "method_in_brief": "(§1)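 Southern Research CPE inhibition test in Vero host cells. Confluent monolayers in 96-well plates received drug (minimum seven concentrations, cytotoxic to noncytotoxic) plus virus at 32 CCID50 per 0.1 mL, in triplicate, with cell, virus and drug-cytotoxicity controls. Incubated at 37 °C, 2% CO2. CPE scored microscopically at 3–4 days. VR = 0.1 × sum of CE-grade differences from virus control, halved for partially cytotoxic wells.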"}, "Vaccinia virus [2]": {"system": "Vaccinia virus", "assay": "Dose of compound required to inhibit the vaccinia lederle CA virus induced cytopathogenic effects", "format": "functional", "conditions": "Orthopoxvirus vaccinia; read-out: ID50 (the source's name)", "method_in_brief": "as §1"}},
  "data": [
    {"molecule": "Nc1ncnc2c1ncn2[C@@H]1O[C@H](CO)[C@@H](O)[C@@H]1O", "note": "[VIDARABINE]", "values": [
      {"measurement": "Virus rating", "setting": "Vaccinia virus [1]", "value": 3.1},
      {"measurement": "IC50", "setting": "Vaccinia virus [2]", "value": 9.8, "unit": "µg/mL"}
    ]}
  ]
}
